Assay results published in ChEMBL document CHEMBL1138489, “Chalcones: a valid scaffold for monoamine oxidases inhibitors” (J Med Chem, 2009).

Assays:
[1] = biological target: T1, Amine oxidase [flavin-containing] B (Homo sapiens, UniProt P27338)
T1 sequence (P27338 whole entry): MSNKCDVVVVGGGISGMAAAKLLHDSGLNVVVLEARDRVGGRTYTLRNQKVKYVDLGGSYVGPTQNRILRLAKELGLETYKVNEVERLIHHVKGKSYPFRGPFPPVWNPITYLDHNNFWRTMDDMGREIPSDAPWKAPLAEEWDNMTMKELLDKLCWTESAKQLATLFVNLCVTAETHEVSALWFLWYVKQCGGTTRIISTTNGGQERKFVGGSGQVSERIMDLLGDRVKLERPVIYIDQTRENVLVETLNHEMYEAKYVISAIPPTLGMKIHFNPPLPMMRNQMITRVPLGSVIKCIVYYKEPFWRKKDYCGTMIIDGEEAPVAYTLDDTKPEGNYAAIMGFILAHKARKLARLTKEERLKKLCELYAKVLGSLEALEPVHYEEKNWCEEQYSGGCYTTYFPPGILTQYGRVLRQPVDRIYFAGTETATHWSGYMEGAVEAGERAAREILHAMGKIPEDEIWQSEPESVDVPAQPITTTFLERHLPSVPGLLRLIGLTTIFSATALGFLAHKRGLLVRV

[2] = biological target: T2, Amine oxidase [flavin-containing] A (Homo sapiens, UniProt P21397); test: Inhibition of human recombinant MAO-A assessed as hydrogen peroxide production at 20 uM
T2 sequence (P21397 whole entry): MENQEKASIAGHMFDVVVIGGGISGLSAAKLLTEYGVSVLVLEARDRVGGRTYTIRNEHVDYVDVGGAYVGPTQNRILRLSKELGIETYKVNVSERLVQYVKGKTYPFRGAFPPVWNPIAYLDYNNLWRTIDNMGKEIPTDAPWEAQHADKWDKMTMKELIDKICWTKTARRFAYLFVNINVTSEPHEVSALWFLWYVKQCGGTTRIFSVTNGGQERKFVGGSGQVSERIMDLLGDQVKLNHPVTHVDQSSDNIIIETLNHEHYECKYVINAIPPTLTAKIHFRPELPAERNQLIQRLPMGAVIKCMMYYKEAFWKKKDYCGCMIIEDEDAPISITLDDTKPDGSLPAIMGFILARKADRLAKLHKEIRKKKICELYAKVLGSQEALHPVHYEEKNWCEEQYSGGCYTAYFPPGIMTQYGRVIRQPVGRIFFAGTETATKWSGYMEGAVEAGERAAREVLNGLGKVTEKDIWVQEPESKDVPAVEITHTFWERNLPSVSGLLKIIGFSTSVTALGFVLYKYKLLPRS
Summary of the method: (§1)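 Recombinant hMAO-A or hMAO-B microsomes came from baculovirus-infected BTI-TN-5B1-4 insect cells. Enzyme was set to 165 pmol p-tyramine/min (A 1.1 µg, B 7.5 µg protein). It was preincubated with compound in 0.05 M sodium phosphate, pH 7.4, for 15 min at 37 °C. Final 200 µM Amplex Red, 1 U/mL HRP and 1 mM p-tyramine started the reaction. H2O2 was read as resorufin fluorescence (ex 545/em 590 nm) over 15 min at 37 °C against vehicle controls.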

Homo sapiens = organism: Homo sapiens; test: Selectivity index, ratio of inhibition of human recombinant MAO-A at 20 uM or 50 uM to IC50 for human recombinant MAO-B
[3] = biological target: T1, Amine oxidase [flavin-containing] B; test: Inhibition of human recombinant MAO-B assessed as hydrogen peroxide production at 1 mM
Summary of the method: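 Microsomal recombinant hMAO-B (baculovirus-infected BTI-TN-5B1-4 insect cells; 7.5 µg protein) preincubated with drug in 0.05 M sodium phosphate, pH 7.4, 15 min, 37 °C. Started with (final) 200 µM Amplex Red, 1 U/mL horseradish peroxidase, 1 mM p-tyramine. H2O2 read as resorufin fluorescence (ex 545/em 590 nm) over 15 min at 37 °C. Vehicle controls; five experiments.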

[4] = biological target: T2, Amine oxidase [flavin-containing] A; test: Inhibition of human recombinant MAO-A assessed as hydrogen peroxide production at 1 mM
[5] = biological target: T2, Amine oxidase [flavin-containing] A; test: Inhibition of human recombinant MAO-A assessed as hydrogen peroxide production at 50 uM
Summary of the method: as §1

[6] = biological target: T1, Amine oxidase [flavin-containing] B; test: Inhibition of human recombinant MAO-B assessed as hydrogen peroxide production at 20 uM
[7] = biological target: T1, Amine oxidase [flavin-containing] B; test: Inhibition of human MAO-B at 5 uM before washing
[8] = biological target: T1, Amine oxidase [flavin-containing] B; test: Inhibition of human MAO-B at 5 uM after repeated washing
[9] = biological target: T1, Amine oxidase [flavin-containing] B; test: Inhibition of human MAO-B at 20 uM after repeated washing
[10] = biological target: T1, Amine oxidase [flavin-containing] B; test: Inhibition of human MAO-B at 20 uM before washing
[11] = biological target: T2, Amine oxidase [flavin-containing] A; test: Inhibition of human recombinant MAO-A assessed as hydrogen peroxide production

Q: For `CC(C)=CCOc1ccc(C(=O)/C=C/c2ccc(C)cc2)c(O)c1`, which IC50 [1] is on record?
A: 1030 nM

Q: And the IC50 [2]?
A: Not Active

Q: And the Ratio IC50 (Homo sapiens)?
A: > 19

Q: What does the source list for `CC(C)=CCOc1ccc(C(=O)/C=C/c2ccc(Cl)cc2)c(O)c1`?
A: IC50 [1]: 1250 nM; IC50 [2]: Not Active; Ratio IC50 (Homo sapiens): > 16

Q: `O=C(NCCN1CCOCC1)c1ccc(Cl)cc1` [MOCLOBEMIDE] was tested. Which IC50 [3] did it give?
A: Not Active

Q: How did the IC50 [2] turn out when `O=C(/C=C/c1ccc(Cl)cc1)c1ccc(OCc2ccccc2)cc1` was run?
A: Not Active

Q: For `O=C(/C=C/c1ccc(OCc2ccccc2)cc1)c1ccc(F)cc1`, which IC50 [1] is on record?
A: 500 nM

Q: And the IC50 [2]?
A: Not Active

Q: And the Ratio IC50 (Homo sapiens)?
A: > 40

Q: Which IC50 [4] does the source give for `C#CCN(C)CCCOc1ccc(Cl)cc1Cl` [CLORGILINE] here?
A: Not Active

Q: With `O=C(/C=C/c1ccc(Cl)cc1)c1ccc(O)cc1` as the molecule, how does the IC50 [1] read?
A: 31 nM

Q: What about the IC50 [5] of the same molecule?
A: Not Active

Q: And the Ratio IC50 (Homo sapiens)?
A: > 1610

Q: How did the IC50 [4] turn out when `C#CCN(C)[C@H](C)Cc1ccccc1` [SELEGILINE] was run?
A: Not Active

Q: `CS(=O)(=O)c1ccc(C(=O)/C=C/c2ccc(Cl)cc2)cc1` was tested. Which IC50 [1] did it give?
A: 470 nM

Q: What about the IC50 [2] of the same molecule?
A: Not Active

Q: And the Ratio IC50 (Homo sapiens)?
A: > 43

Q: What does the source list for `COc1ccc(/C=C/C(=O)c2ccc(OCC=C(C)C)cc2O)cc1`?
A: IC50 [6]: Not Active; IC50 [2]: Not Active

Q: Which results are given for `O=C(/C=C/c1ccc(Cl)cc1)c1ccc(F)cc1O`?
A: IC50 [1]: 71 nM; Ratio IC50 (Homo sapiens): > 704

Q: For `COc1ccc(C(=O)/C=C/c2ccc(Cl)cc2)cc1`, which IC50 [1] is on record?
A: 54 nM

Q: What about the IC50 [2] of the same molecule?
A: Not Active

Q: And the Ratio IC50 (Homo sapiens)?
A: > 370

Q: What does the source list for `COc1ccc(C(=O)/C=C/c2ccc(Cl)cc2)c(O)c1`?
A: inhibition (INH) [7]: 59.13%; inhibition (INH) [8]: 60.26%

Q: With `O=C(/C=C/c1ccccc1)c1ccccc1` [CHALCONE] as the molecule, how does the IC50 [1] read?
A: 1410 nM

Q: And the IC50 [2]?
A: Not Active

Q: And the Ratio IC50 (Homo sapiens)?
A: > 14

Q: Which results are given for `CC(C)=CCOc1ccc(C(=O)/C=C/c2ccccc2)c(O)c1` [CORDOIN]?
A: IC50 [1]: 18800 nM; inhibition (INH) [9]: 58.51%; inhibition (INH) [10]: 54.32%; IC50 [2]: Not Active; Ratio IC50 (Homo sapiens): > 1.1

Q: Which IC50 [1] does the source give for `O=C(/C=C/c1ccc(Cl)cc1)c1ccccc1O` here?
A: 160 nM

Q: And the IC50 [5]?
A: Not Active

Q: What about the Ratio IC50 (Homo sapiens) of the same molecule?
A: > 312

Q: `O=C(/C=C/c1ccc(Cl)cc1)c1ccc(O)cc1O` was tested. Which IC50 [1] did it give?
A: 5.1 nM

Q: And the IC50 [4]?
A: Not Active

Q: What about the IC50 [11] of the same molecule?
A: 4950 nM

Q: What about the “inhibition (INH)” value [7] of the same molecule?
A: 55.12%

Q: And the Ratio IC50 (Homo sapiens)?
A: 971

Q: And the “inhibition (INH)” value [8]?
A: 61.38%

Q: What does the source list for `CC(C)=CCOc1ccc(C(=O)/C=C/c2ccc(OCc3ccccc3)cc2)c(O)c1`?
A: IC50 [6]: Not Active; IC50 [2]: Not Active

Q: With `COc1ccc(C(=O)/C=C/c2ccc(OCc3ccccc3)cc2)cc1` as the molecule, how does the IC50 [1] read?
A: 450 nM

Q: What about the IC50 [2] of the same molecule?
A: Not Active

Q: What about the Ratio IC50 (Homo sapiens) of the same molecule?
A: > 44
